The entries come from a sample that favours hits as a whole.
H69AR inhibit – blocks growth of human H69AR lung tumor cells | H69AR lung tumor viability, ATP luminescence, 72 h; stronger effect = lower value | viability, % at 10 µM | 6% of 85,000 active;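 active = viability at or below 40%; inactive = viability above 40%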;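 note: multidrug resistant small cell line overexpressing MRP-1 efflux transporter; 100% = mean luminescence of untreated control wells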
HCT116 bCat-KO – beta-catenin-lacking colon tumor cell growth suppression; viability, % at 10 µM; 1.5% of 140,000 active; HCT116 beta-catenin knockout viability, CellTiter-Glo, 60 h; stronger effect = lower value; AID 818;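 active = viability at or under a set limit, the compound median less 4 SD, cut at about 6% in these data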;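 note: 0% = Hyamine 1622 control at 20 µM and 100% = untreated cell control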
Calb biofilm kill – kills Candida albicans biofilms. C. albicans biofilm + clotrimazole, Alamar Blue. inhibition, % at 6 µM. 0.14% of 85,000 active;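 active = inhibition above 20%; inactive = inhibition below 20%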;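 note: preformed 24 hr biofilms exposed to compound for 48 hr; 0% = biofilm without compound and 100% = blank killed by clotrimazole plus chlorhexidine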
Lung fibro prol – blocks proliferation of human lung fibroblasts. LL 47 human lung fibroblast viability, ATP luminescence; stronger effect = lower value. viability, % at 10 µM. 1.1% of 85,000 active;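 active = viability at or below 50% in the single dose screen; inactive = viability above 50%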;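 note: compound exposure lasted 72 h before the ATP readout; 100% = median luminescence of untreated cell-only wells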
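Material: human LL 47 lung fibroblast cells; quantity: 1,150 cells/well; medium: IMEM plus 15% FBS; doses: 0.1% DMSO in all compound wells; timing: overnight attachment after seeding, then 72 h compound exposure at 37 °C; detection: CellTiter-Glo luminescence; measure: % viability of median cell-only signal; controls: cell-only wells, no compound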
HUVEC prolif 384 – blocks proliferation of human endothelial cells. HUVEC proliferation, CellTiter-Glo luminescence, 72 h; stronger effect = lower value. viability, % at 10 µM (by protocol). 1.1% of 86,000 active. AID 648;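 active = viability at or below 30%; inactive = viability above 30%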;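 note: 100% = median luminescence of DMSO-only cell control wells on each plate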
HCT116 PTEN-null – PTEN-deleted cell growth suppression | AID 827 | 1.2% of 140,000 active | HCT116 PTEN-null viability, CellTiter-Glo, 60 h; stronger effect = lower value | viability, % at 10 µM;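 active = viability at or below a set limit, 4 SD under the median of all tested compounds, cut at about 3.7% in these data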;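 note: PTEN knockout HCT116 line with beta catenin targeted HCT116 as companion control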
The depositor's hits bear a star.

`COc1ccc(N2CCN(CCCNC(=O)c3cc4sccc4n3C)CC2)cc1` gave H69AR inhibit 30*, HCT116 bCat-KO 68, Calb biofilm kill 8, Lung fibro prol 93, HUVEC prolif 384 86 and HCT116 PTEN-null 69.
Screening COc1ccc(/C=C2\CCc3ccccc3C2=O)cc1Cn1nc(C)cc1C returned H69AR inhibit 15*, HCT116 bCat-KO 17, Calb biofilm kill -1, Lung fibro prol 80, HUVEC prolif 384 87 and HCT116 PTEN-null 12.
COC(=O)CSc1nc(-c2cccs2)ccc1C#N was read as H69AR inhibit 37*, HCT116 bCat-KO 74, Calb biofilm kill 2, Lung fibro prol 96, HUVEC prolif 384 100 and HCT116 PTEN-null 86.
CCC(=O)N1CCN(c2cc3c(cc2F)c(=O)c(C(=O)O)cn3CC)CC1 was read as H69AR inhibit 100, Calb biofilm kill 2, Lung fibro prol 101 and HUVEC prolif 384 96.
Screening Brc1csc(/C=N/Nc2nc3ccccc3s2)c1 returned HCT116 bCat-KO 70 and HCT116 PTEN-null 58.
CC1=CCC2COC(c3ccc[n+](Cc4ccccc4)c3)C1C2 (stereo not given) was read as HCT116 bCat-KO 77 and HCT116 PTEN-null 68.
O=C1C=CC(O)(c2cc(=O)c3c(O)cc(O)cc3o2)C=C1 was read as HCT116 bCat-KO 1.1* and HCT116 PTEN-null 1.3*.
`Cc1ccc(S(=O)(=O)c2c(C)nn(-c3ccccc3)c2OC(=O)c2ccc(Br)o2)cc1` gave HCT116 bCat-KO 100 and HCT116 PTEN-null 100.
Screening CCCOc1ccc2ccccc2c1/C=N/n1c(C)nnc1-n1nc(C)cc1C returned H69AR inhibit 24*, HCT116 bCat-KO 23, Calb biofilm kill -3, Lung fibro prol 55, HUVEC prolif 384 54 and HCT116 PTEN-null 22.
For Cc1ccc(NN2C(=O)C=C(c3ccc(Cl)cc3)C2=O)cc1 the results were H69AR inhibit 2.3*, HCT116 bCat-KO 42, Calb biofilm kill 4, Lung fibro prol 87, HUVEC prolif 384 53 and HCT116 PTEN-null 10.
`O=S(=O)(c1ccc2c(c1)C(=NO)c1cc(S(=O)(=O)N3CCCCC3)ccc1-2)N1CCCCC1` gave H69AR inhibit 0.4*, HCT116 bCat-KO 0.9*, Calb biofilm kill 4, Lung fibro prol 1.6*, HUVEC prolif 384 1.6* and HCT116 PTEN-null 1.6*.
For c1ccc(-c2nc(NCCCN3CCOCC3)c3ccccc3n2)cc1 the results were H69AR inhibit 26*, HCT116 bCat-KO 67, Calb biofilm kill 8, Lung fibro prol 99, HUVEC prolif 384 83 and HCT116 PTEN-null 64.
For C=CCn1c(SCc2nc3ccccc3c(=O)[nH]2)nc2ccccc2c1=O the results were H69AR inhibit 5.6*, HCT116 bCat-KO 70, Calb biofilm kill 6, Lung fibro prol 86, HUVEC prolif 384 73 and HCT116 PTEN-null 66.
COc1ccc(C2=Nn3c(nnc3-c3ccccc3)SC2)cc1OC was read as H69AR inhibit 84, HCT116 bCat-KO 87, Calb biofilm kill 6, Lung fibro prol 94, HUVEC prolif 384 91 and HCT116 PTEN-null 94.
`CC(C)(/C=N/O)/[N+]([O-])=C/C=[N+](\[O-])C(C)(C)/C=N/O` gave H69AR inhibit 89, HCT116 bCat-KO 99, Calb biofilm kill 3, Lung fibro prol 92, HUVEC prolif 384 96 and HCT116 PTEN-null 101.
`CCn1c2ccc(OC)cc2c2nc3ccccc3nc21` gave H69AR inhibit 44, HCT116 bCat-KO 62, Calb biofilm kill 3, Lung fibro prol 87, HUVEC prolif 384 77 and HCT116 PTEN-null 73.
Screening Cc1cc(C(=O)Cn2ncc(Cl)c(Cl)c2=O)c(C)n1CC(F)(F)F returned HCT116 bCat-KO 0.5* and HCT116 PTEN-null 0.8*.
Screening Brc1ccc(Nc2nc3ccccc3n3nnnc23)cc1 returned H69AR inhibit 36*, HCT116 bCat-KO 84, Calb biofilm kill 1, Lung fibro prol 78, HUVEC prolif 384 47 and HCT116 PTEN-null 80.
`CCOc1c(Cl)cnn(-c2ccc(C)cc2)c1=O` gave HCT116 bCat-KO 73 and HCT116 PTEN-null 84.
For Cc1cc(C)c(O)c(-c2cc(C(=O)Nc3ccc(S(=O)(=O)N4CCOCC4)cc3)[nH]n2)c1 the results were H69AR inhibit 9.2*, HCT116 bCat-KO 2.3*, Calb biofilm kill 2, Lung fibro prol 41*, HUVEC prolif 384 36 and HCT116 PTEN-null 1.2*.
`Cc1ccc(C2(C(F)(F)F)NC(=O)N3CCCN=C3S2)cc1` (stereo not given) gave H69AR inhibit 102, HCT116 bCat-KO 100, Calb biofilm kill 6, Lung fibro prol 88, HUVEC prolif 384 90 and HCT116 PTEN-null 97.
For CCOc1ccc(C(C(=O)NC2CCCCC2)N(C(=O)Cc2cccs2)c2ccc(-n3cnnn3)c(OC)c2)cc1 (stereo not given) the results were HCT116 bCat-KO 6 and HCT116 PTEN-null 3.3*.
For Cc1nn(CC(=O)Nc2ccc3c(c2)oc2ccccc23)c(=O)c2ccccc12 the results were H69AR inhibit 3.3*, HCT116 bCat-KO 106, Calb biofilm kill 8, Lung fibro prol 105, HUVEC prolif 384 39 and HCT116 PTEN-null 106.
`Cc1ccn2cc(-c3ccc(NC(=O)c4ccco4)cc3)nc2c1` gave HCT116 bCat-KO 71 and HCT116 PTEN-null 76.
Screening COc1ccc2[nH]cc(C(=O)CN3CCN(C(=O)c4ccco4)CC3)c2c1 returned H69AR inhibit 79, HCT116 bCat-KO 102, Calb biofilm kill 2, Lung fibro prol 107, HUVEC prolif 384 29* and HCT116 PTEN-null 104.
`COc1cccc(-c2nnc(NC(=O)c3ccc(S(=O)(=O)N4CCOCC4)cc3)o2)c1` gave H69AR inhibit 20*, HCT116 bCat-KO 15, Calb biofilm kill 8, Lung fibro prol 69, HUVEC prolif 384 15* and HCT116 PTEN-null 14.
For CC1C(C(=O)Nc2ccccc2)CCCC1(C)C(=O)O (stereo not given) the results were H69AR inhibit 104, HCT116 bCat-KO 104, Calb biofilm kill 7, Lung fibro prol 111, HUVEC prolif 384 115 and HCT116 PTEN-null 96.
Screening O=[N+]([O-])c1ccc(N=Nc2ccc(O)cc2O)cc1 returned H69AR inhibit 3.2*, HCT116 bCat-KO 1.9*, Calb biofilm kill 1, Lung fibro prol 40*, HUVEC prolif 384 18* and HCT116 PTEN-null 2.4*.
`COc1ccccc1OCCC(=O)OCC(=O)NC(C)c1ccccc1` (stereo not given) gave HCT116 bCat-KO 99 and HCT116 PTEN-null 93.
For COCCCNC(=O)c1ccc2c(=O)n(Cc3ccc4c(c3)OCO4)c(=S)[nH]c2c1 the results were H69AR inhibit 58, HCT116 bCat-KO 83, Calb biofilm kill 14, Lung fibro prol 113, HUVEC prolif 384 22* and HCT116 PTEN-null 79.
`CCOC(=O)C1CCN(C(=O)c2ccco2)CC1` gave H69AR inhibit 93, HCT116 bCat-KO 103, Calb biofilm kill 5, Lung fibro prol 99, HUVEC prolif 384 106 and HCT116 PTEN-null 107.
